Converted amounts (≈) assume the structure as drawn.

Series [1] can be described thus: Tmax in Sprague-Dawley rat at 5 mg/kg, iv. The settings on record: in vivo. Also on record: dose 5 mg/kg, route intravenous. The class given is ADME, organism-based. Put shortly:
(§1)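 Male SD rats, 220−250 g, 6−8 weeks old, n = 3, fasted overnight and for 6 h after dosing. Dosed in 5% Tween in water, 5 mg/kg iv or 15 mg/kg po. Serial retrobulbar blood samples into EDTA-K₂ tubes; plasma levels by HPLC. Parameters from mean plasma concentration by noncompartmental analysis.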

The subject of series [2] is Staphylococcus epidermidis. Nature of the series: Antibacterial activity against methicillin-resistant Staphylococcus epidermidis after 48 hrs by agar dilution method. The class given is functional. The method in brief:
(§2)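 Agar dilution per NCCLS using clinical isolates. Compound DMSO/water solutions are 2-fold serially diluted in water, then mixed 1:10 into hot Mueller–Hinton agar. Inocula come from blood slants, adjusted to about 10⁵−10⁶ cfu/mL in 0.90% saline, and spotted at 10 μL. Plates incubated at 36.5 °C for 48 h. MIC is the lowest concentration giving complete growth inhibition. Run in triplicate at pH 7.40.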

Series [3] has as its system Staphylococcus epidermidis. Nature of the series: Antibacterial activity against methicillin-resistant Staphylococcus epidermidis at 320 ug/ml after 24 hrs by Oxford cup assay. The class given is functional. The note with it: read-out: IZ. Put shortly: (§3)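 Oxford cup diffusion using clinical isolates. Inocula are made in 0.9% saline to a McFarland standard and spread on nutrient agar. […] Inhibition zone diameter is measured after 24 h at 37 °C. Run in triplicate.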

Series [4] relates to Escherichia coli. Nature of the series: Antibacterial activity against Escherichia coli at 160 ug/ml after 24 hrs by Oxford cup assay. The class given is functional. The settings on record: read-out: IZ. Put shortly:
(§4)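 Oxford cup diffusion: saline inoculum set by McFarland standard, spread on nutrient agar plates. […] Inhibition zone measured after 24 h at 37 °C; triplicate.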

Series [5] deals with Streptococcus agalactiae. Put plainly: Antibacterial activity against Streptococcus agalactiae at 160 ug/ml after 24 hrs by Oxford cup assay. Format: functional. The note with it: read-out: IZ. Put shortly:
as §4

The nature of series [6]: Elimination half life in Sprague-Dawley rat at 15 mg/kg, po. The class given is ADME, organism-based. Also on record: dose 15 mg/kg, route oral. The settings on record: in vivo, read-out: beta t1/2 (converted). Put shortly:
as §1

Series [7] deals with Staphylococcus epidermidis. Nature of the series: Antibacterial activity against methicillin-resistant Staphylococcus epidermidis at 160 ug/ml after 24 hrs by Oxford cup assay. Format: functional. The note with it: read-out: IZ. The method in brief:
as §3

The subject of series [8] is Staphylococcus aureus. Put plainly: Antibacterial activity against methicillin-resistant Staphylococcus aureus at 160 ug/ml after 24 hrs by Oxford cup assay. The note with it: read-out: IZ. Format: functional. The method in brief:
as §3

A short description of series [9]: AUC (0 to infinity) in Sprague-Dawley rat at 5 mg/kg, iv. Format: ADME, organism-based. Also on record: time infinity, dose 5 mg/kg, route intravenous. The settings on record: plasma. Put shortly:
as §1

The nature of series [10]: Tmax in Sprague-Dawley rat at 15 mg/kg, po. The class given is ADME, organism-based. Details: dose 15 mg/kg, route oral. The settings on record: in vivo. The method in brief: as §1
Series [11] deals with Staphylococcus aureus. Put plainly: Antibacterial activity against methicillin-resistant Staphylococcus aureus at 320 ug/ml after 24 hrs by Oxford cup assay. The class given is functional. The note with it: read-out: IZ. The method in brief:
as §3

Series [12] is described as follows: AUC (0 to infinity) in Sprague-Dawley rat at 15 mg/kg, po. Format: ADME, organism-based. Details: time infinity, dose 15 mg/kg, route oral. The settings on record: plasma. Put shortly:
as §1

The nature of series [13]: Oral bioavailability in Sprague-Dawley rat at 15 mg/kg. The note with it: in vivo. The class given is ADME, organism-based. The method in brief:
as §1

The test system of series [14] is Escherichia coli. Put plainly: Antibacterial activity against Escherichia coli at 320 ug/ml after 24 hrs by Oxford cup assay. The class given is functional. The settings on record: read-out: IZ. Put shortly: as §4
Series [15] relates to Streptococcus agalactiae. Put plainly: Antibacterial activity against Streptococcus agalactiae at 320 ug/ml after 24 hrs by Oxford cup assay. Format: functional. The settings on record: read-out: IZ. Put shortly:
as §4

Series [16] concerns Escherichia coli. Put plainly: Antibacterial activity against Escherichia coli after 48 hrs by agar dilution method. The class given is functional. Put shortly:
(§5)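 Agar dilution per NCCLS on Mueller–Hinton agar; compound in DMSO/water, 2-fold serial dilutions in distilled water, 2 mL dilution mixed into 18 mL hot agar. Clinical isolates from blood slants, adjusted to about 10⁵−10⁶ cfu/mL in 0.90% saline; 10 μL spotted. Incubated 36.5 °C for 48 h; MIC = lowest concentration giving complete growth inhibition. Triplicate runs.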
A general note: Agar dilution tests growth on a series of plates holding different concentrations.

Series [17] in a line: Cmax in Sprague-Dawley rat at 15 mg/kg, po. Details: dose 15 mg/kg, route oral. The settings on record: in vivo. The class given is ADME, organism-based. Put shortly:
as §1

A short description of series [18]: Mean residence time in Sprague-Dawley rat at 5 mg/kg, iv. Format: ADME, organism-based. The note with it: in vivo. Details: dose 5 mg/kg, route intravenous. Put shortly: as §1
Series [19] can be described thus: Volume of distribution at steady state in Sprague-Dawley rat at 5 mg/kg, iv. Format: ADME, organism-based. Also on record: dose 5 mg/kg, route intravenous. The note with it: in vivo, read-out: Vdss. The method in brief: as §1
For series [20], the system named is Staphylococcus aureus. Put plainly: Antibacterial activity against methicillin-resistant Staphylococcus aureus after 48 hrs by agar dilution method. The class given is functional. The method in brief: as §2
Series [21] can be described thus: Clearance in Sprague-Dawley rat at 15 mg/kg, po. Format: ADME, organism-based. Details: dose 15 mg/kg, route oral. The settings on record: in vivo. Put shortly: as §1
Series [22] is described as follows: Mean residence time in Sprague-Dawley rat at 15 mg/kg, po. Format: ADME, organism-based. Details: dose 15 mg/kg, route oral. The settings on record: in vivo. Put shortly: as §1
A short description of series [23]: Elimination half life in Sprague-Dawley rat at 5 mg/kg, iv. Format: ADME, organism-based. Also on record: dose 5 mg/kg, route intravenous. The settings on record: in vivo, read-out: beta t1/2 (converted). Put shortly: as §1
Series [24] in a line: Clearance in Sprague-Dawley rat at 5 mg/kg, iv. Details: dose 5 mg/kg, route intravenous. The class given is ADME, organism-based. The settings on record: in vivo. The method in brief: as §1
The subject of series [25] is Streptococcus agalactiae. Put plainly: Antibacterial activity against Streptococcus agalactiae after 48 hrs by agar dilution method. Format: functional. Put shortly: as §5
The next series concerns Rattus norvegicus. Nature of the series: Volume of distribution at steady state in Sprague-Dawley rat at 15 mg/kg, po. Format: ADME, organism-based. Details: dose 15 mg/kg, route oral. The settings on record: in vivo. Put shortly:
as §1

Series [26] in a line: Cmax in Sprague-Dawley rat at 5 mg/kg, iv. Format: ADME, organism-based. Details: dose 5 mg/kg, route intravenous. The note with it: in vivo. The method in brief:
as §1

Series [27] is described as follows: Oral bioavailability in duck. Format: ADME, organism-based. The settings on record: anas platyrhynchos, in vivo.
Series [28] in a line: Oral bioavailability in chicken. The class given is ADME, organism-based, Gallus gallus. The settings on record: in vivo.

`C=C[C@]1(C)C[C@@H](OC(=O)CSc2nnc(N)s2)[C@]2(C)[C@H](C)CC[C@]3(CCC(=O)[C@H]32)[C@@H](C)[C@@H]1O`: the Tmax (as a rule, the time at which the peak concentration occurs) in series [1] was 4.8 min; in series [10], 0.75 h. Besides, the MIC (in general, the lowest concentration found to suppress growth) in series [2] turned out to be 1 µg/mL (≈ 2.03 µM); against Escherichia coli [16], 8 µg/mL (≈ 16.2 µM); with Staphylococcus aureus [20], 0.5 µg/mL (≈ 1.01 µM); in the series with Streptococcus agalactiae [25], 0.25 µg/mL (≈ 0.506 µM). Also, the zone of inhibition at 320 µg/mL in series [3] was 15.2 mm; in the series with Staphylococcus aureus [11] it was 15.6 mm; in the series on Escherichia coli [14] it was 14.3 mm; in the series on Streptococcus agalactiae [15], 17.3 mm. Besides, the zone of inhibition at 160 µg/mL in the series on Escherichia coli [4] was 12.4 mm; in the series with Streptococcus agalactiae [5], 15 mm; in series [7], 12.8 mm; in the series on Staphylococcus aureus [8], 13 mm. In addition, the half-life in series [6] is 6.07 h; in [23], 3.4 h. The AUC(0-inf) (commonly the area under the concentration-time curve extrapolated to infinity) in [9] came to 15400 ng·h/mL; in series [12], 24600 ng·h/mL. Besides, the bioavailability (in general, dose-corrected exposure relative to a reference, in per cent) in series [13] amounted to 35.8%. For the same compound, the figures for the Cmax in series [17] and in series [26] were 3070 ng/mL and 13600 ng/mL, respectively. Moreover, the figures for the MRT in series [18] and in series [22] were 2.84 h and 8.42 h, respectively. Further, in [19], the Vd turned out to be 0.92 L/kg. Moreover, in [21], the apparent clearance (CL/F) (in general, clearance divided by bioavailability, as obtained after extravascular dosing) is 10.2 mL/min/kg. The clearance (as a rule, the volume of plasma or blood freed of the substance per unit of time) in series [24] was 5.41 mL/min/kg. Besides, in the series with Rattus norvegicus, the Vdss stood at 5.14 L/kg.

Turning to `C=C[C@]1(C)C[C@@H](OC(=O)CSc2nnc(NC(=O)CN3CCCCC3)s2)[C@]2(C)[C@H](C)CC[C@]3(CCC(=O)[C@H]32)[C@@H](C)[C@@H]1O`, the Tmax turned out to be 4.8 min in [1] and 0.75 h in series [10]. Also, the minimum inhibitory concentration (MIC) was determined as 1 µg/mL (≈ 1.62 µM) in series [2], 16 µg/mL (≈ 25.9 µM) against Escherichia coli [16], 0.5 µg/mL (≈ 0.808 µM) against Staphylococcus aureus [20] and 0.5 µg/mL (≈ 0.808 µM) in the series on Streptococcus agalactiae [25]. For the same compound, the zone of inhibition at 320 µg/mL in series [3] is 17.4 mm; in the series with Staphylococcus aureus [11] it was 18.8 mm; with Escherichia coli [14] it was 13.3 mm; in the series with Streptococcus agalactiae [15] it was 17.7 mm. For the same compound, the zone of inhibition at 160 µg/mL amounted to 11.7 mm in the series on Escherichia coli [4], 13.5 mm in the series with Streptococcus agalactiae [5], 14.5 mm in series [7] and 13.8 mm in the series with Staphylococcus aureus [8]. Moreover, the figures for the half-life in series [6] and in series [23] were 5.98 h and 3.89 h, respectively. Also, the AUC(0-inf) in series [9] amounted to 14100 ng·h/mL; in series [12], 24100 ng·h/mL. Moreover, the bioavailability in series [13] was determined as 39.7%. The figures for the Cmax in series [17] and in series [26] were 4650 ng/mL and 11300 ng/mL, respectively. Moreover, the MRT – broadly, a mean duration of stay, worked out from the concentration-time curve – turned out to be 2.88 h in series [18] and 7.91 h in series [22]. Further, in [19], the Vd worked out at 1.02 L/kg. This compound showed a CL/F in series [21] of 10.4 mL/min/kg. The same compound had a clearance in series [24] of 5.9 mL/min/kg. This compound also displayed a Vdss in the series on Rattus norvegicus of 4.91 L/kg.

For `C=C[C@]1(C)C[C@@H](OC(=O)CSC(C)(C)CNC(=O)[C@H](N)C(C)C)[C@]2(C)[C@H](C)CC[C@]3(CCC(=O)[C@H]32)[C@@H](C)[C@@H]1O` [VALNEMULIN], the bioavailability in [27] amounted to 36.7%; in series [28], 74%.

Take `C=C[C@]1(C)C[C@@H](OC(=O)CSc2nnc(NC(=O)c3ccccc3OC)s2)[C@]2(C)[C@H](C)CC[C@]3(CCC(=O)[C@H]32)[C@@H](C)[C@@H]1O`: the minimal inhibitory concentration (MIC) turned out to be 2 µg/mL (≈ 3.19 µM) in series [2], 16 µg/mL (≈ 25.5 µM) against Escherichia coli [16], 1 µg/mL (≈ 1.59 µM) against Staphylococcus aureus [20] and 4 µg/mL (≈ 6.37 µM) with Streptococcus agalactiae [25]. The zone of inhibition at 320 µg/mL is 14.2 mm in series [3], 14.8 mm in the series on Staphylococcus aureus [11], 11.5 mm with Escherichia coli [14] and 13.4 mm with Streptococcus agalactiae [15]. In addition, the zone of inhibition at 160 µg/mL was found to be 9.96 mm in the series on Escherichia coli [4], 11.3 mm with Streptococcus agalactiae [5], 11.9 mm in series [7] and 12.2 mm in the series on Staphylococcus aureus [8].

These data come from ChEMBL document CHEMBL3286209, “Synthesis and biological activities of novel pleuromutilin derivatives with a substituted thiadiazole moiety as potent drug-resistant bacteria inhibitors” (J Med Chem, 2014).
